Laboratory results: ChEMBL document CHEMBL1123657, “Anthrapyrazole anticancer agents. Synthesis and structure-activity relationships against murine leukemias” (J Med Chem, 1987)

Assays:
L1210 = experiment: Tested in vitro against murine L1210 leukemia.; assay type: functional, cell-based; conditions: Mus musculus
P388 [1] = experiment: Activity against P388 leukemia cells in mice, by intraperitoneal dosing and net log tumor cell kill was reported; assay type: functional, Mus musculus
P388 [2] = experiment: Optimal dose per injection in mg/kg required to inhibit growth of P388 leukemia cells in mice; assay type: functional, Mus musculus
Procedure, shortened: (§1)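 P388 leukemia implanted ip in mice; drug given ip on days 1 and 5 (ip/ip; D1,5), dosed in mg/kg per injection. Read-out is treated/control (T/C, %) with cures counted, reported at the optimal dose.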

P388 [3] = experiment: Inhibition of P388 leukemia cells in mice, measured as percent treated to the control values with the number of 30 day survivors; assay type: functional, Mus musculus; procedure, shortened: as §1

Compound	IC50 (L1210) [nM]	Activity (P388 [1])	Dose (P388 [2]) [mg/kg]	T/C (P388 [3]) [%]
CCN(CC)CCNc1ccc2c3c(nn2CC(O)CN(CC)CC)-c2c(O)ccc(O)c2C(=O)c13.Cl (stereo unspecified)	1300	1.2	100	
CN(C)CCNCCn1nc2c3c(c(NCCNCCO)ccc31)C(=O)c1c(O)ccc(O)c1-2.Cl	1400	>6.8	50	226
CCN(CC)CCn1nc2c3c(c(NCCNCCO)ccc31)C(=O)c1ccccc1-2.Cl	32	2.6	25	169
CNCCNc1ccc2c3c(nn2CCN)-c2c(O)ccc(O)c2C(=O)c13	700			
CNCCn1nc2c3c(c(NCCNCCO)ccc31)C(=O)c1c(O)ccc(O)c1-2.Cl	440	>6.8	3.12	324
Cl.NCCCNc1ccc2c3c(nn2CCCNCCO)-c2c(O)ccc(O)c2C(=O)c13	1800	3.4	100	185
CN(C)CCNc1ccc2c3c(nn2CCNCCO)-c2ccccc2C(=O)c13.Cl	32	3.1	6.25	174
CCN(CC)CCn1nc2c3c(c(NCCN4CCNCC4)ccc31)C(=O)c1ccccc1-2.Cl	500	-1.3	25	109
CCN(CC)CCn1nc2c3c(c(NCCN4CCN(C(=O)OCc5ccccc5)CC4)ccc31)C(=O)c1ccccc1-2	390			
Cl.NCCNc1ccc2c3c(nn2CCN)-c2c(O)ccc(O)c2C(=O)c13	480	5.6	12.5	221
Cl.NCCn1nc2c3c(c(NCCNCCO)ccc31)C(=O)c1ccccc1-2	80	3.7	25	
CCN(CC)CCNc1ccc2c3c(nn2CCO)-c2ccccc2C(=O)c13.Cl	880	0.8	400	145
Cl.Cn1nc2c3c(c(NCCNCCO)ccc31)C(=O)c1c(O)ccc(O)c1-2	150	2.9	100	
Cl.Cn1nc2c3c(c(NCCN)ccc31)C(=O)c1c(O)ccc(O)c1-2	240	0	12.5	138
CCCCCCNc1ccc2c3c(nn2CCN(CC)CC)-c2ccccc2C(=O)c13.Cl	2000	-1.4	200	110
CCN(CC)CCNc1ccc2c3c(nn2CCNCCO)-c2ccccc2C(=O)c13.Cl	60	1.8	12.5	158
Cl.NCCn1nc2c3c(c(NCCCNCCO)ccc31)C(=O)c1c(O)ccc(O)c1-2	870	3.4	6.25	194
CN(C)CCNc1ccc2c3c(nn2CCNCCO)-c2c(O)ccc(O)c2C(=O)c13.Cl	230	>6.6	12.5	250
Cl.Cn1nc2c3c(cccc31)C(=O)c1c(NCCNCCO)cccc1-2	1200	-1.3	200	118
CN(C)CCn1nc2c3c(c(NCCCN)ccc31)C(=O)c1c(O)ccc(O)c1-2.Cl	540	4.7	12.5	208
CN(C)CCN(C)c1ccc2c3c(nn2CCNCCO)-c2c(O)ccc(O)c2C(=O)c13.Cl	630	4.9	12.5	
CN(C)CCCn1nc2c3c(c(NCCCN)ccc31)C(=O)c1c(O)ccc(O)c1-2.Cl	800	4	25	212
Br.CCN(CC)CCn1nc2c3c(c(NCCNC)ccc31)C(=O)c1c(O)ccc(O)c1-2	7400	>7.1	25	
Cl.OCCNCCNc1ccc2c3c(c4ccccc4c(O)c13)N=N2	2200	-0.8	100	126
CN(CCO)CCn1nc2c3c(c(NCCNCCO)ccc31)C(=O)c1c(O)ccc(O)c1-2.Cl	330	4.2	12.5	
Cl.O=C1c2c(O)ccc(O)c2-c2nn(CCNCCO)c3ccc(NCCCN(CCO)CCO)c1c23	920	3.6	100	194
CN(C)CCNc1ccc2c3c(nn2Cc2ccccc2)-c2c(O)ccc(O)c2C(=O)c13.Cl	860	-1.5	25	104

Compound	IC50 (L1210) [nM]	Activity (P388 [1])	Dose (P388 [2]) [mg/kg]	T/C (P388 [3]) [%]
CN(C)CCNCCNc1ccc2c3c(nn2CCN)-c2c(O)ccc(O)c2C(=O)c13.Cl	930	6.4	50	242
CCN(CC)CCCCCCCNc1ccc2c3c(nn2CCN(CC)CC)-c2ccccc2C(=O)c13.Cl	630	-1.5	25	104
NCCCNc1ccc2c3c(nn2CCN)-c2c(O)ccc(O)c2C(=O)c13	310			
CN(C)CCn1nc2c3c(c(NCCN)ccc31)C(=O)c1c(O)ccc(O)c1-2.Cl	220	>6.6	12.5	263
CCN(CC)CCNc1ccc2c3c(nn2CCN(CC)CC)-c2c(O)ccc(O)c2C(=O)c13.Cl	550	3.5	100	180
CN(C)CCCn1nc2c3c(c(NCCNCCO)ccc31)C(=O)c1c(O)ccc(O)c1-2.Cl	590	5.4	12.5	
Cl.O=C1c2c(NCCNCCO)cccc2-c2nn(CCNCCO)c3cccc1c23	390	-0.3	12.5	133
CCN(CC)CCNc1ccc2c3c(nn2CCO)-c2c(O)ccc(O)c2C(=O)c13.Cl	730	4.6	400	190
CCN(CC)CCNc1ccc2c3c(nn2C)-c2c(O)ccc(O)c2C(=O)c13.Cl	450	1.3	400	152
CCN(CC)CCNc1ccc2c3c(nn2CCN(CC)CC)-c2ccccc2C(=O)c13.Cl	390	-1.4	50	106
Cl.O=C1c2ccccc2-c2nn(CCO)c3ccc(NCCNCCO)c1c23	1800	-0.9	25	125
CN(C)CCCn1nc2c3c(c(NCCN)ccc31)C(=O)c1c(O)ccc(O)c1-2.Cl	200	6.6	12.5	230
CCN(CC)CCNc1ccc2c3c(nn2CCNCCO)-c2c(O)ccc(O)c2C(=O)c13.Cl	510	>6.7	50	
COCCn1nc2c3c(c(NCCNCCO)ccc31)C(=O)c1c(O)ccc(O)c1-2.Cl	1600	0.3	100	140
CCN(CC)CCNc1ccc2c3c(c4ccccc4c(O)c13)N=N2.Cl	1500	-1.4	400	111
CN(C)CCNCCNc1ccc2c3c(nn2CCNCCO)-c2c(O)ccc(O)c2C(=O)c13.Cl	760	>6.8	50	254
Cl.O=C1c2c(O)ccc(O)c2-c2nn(CCNCCO)c3ccc(NCCCNCCO)c1c23	1800	>6.8	6.25	254
Cl.NCCNc1ccc2c3c(nn2CCNCCO)-c2c(O)ccc(O)c2C(=O)c13	1600	4.8	3.12	197
Cl.NCCNCCNc1ccc2c3c(nn2CCNCCO)-c2c(O)ccc(O)c2C(=O)c13	330	>6.6	25	277
CNc1ccc2c3c(nn2CCNCCO)-c2ccccc2C(=O)c13.Cl	740	-0.7	200	127
Cl.NCCNc1ccc2c3c(nn2CCNCCO)-c2ccccc2C(=O)c13	69	4.4	25	
CCN(CC)CCNc1cccc2c1C(=O)c1cccc3c1c-2nn3CCN(CC)CC.Cl	600	-1.5	50	103
CCN(CC)CCn1nc2c3c(c(NCCN4CCOCC4)ccc31)C(=O)c1ccccc1-2.Cl	480	>6.8	400	
CCN(CC)CCn1nc2c3c(c(NCCNC)ccc31)C(=O)c1ccccc1-2.Cl	27	0.7	25	138
CN(C)CCNCCNc1ccc2c3c(nn2CCCN)-c2c(O)ccc(O)c2C(=O)c13.Cl	640	5.6	25	228
Cl.O=C1c2c(O)ccc(O)c2-c2nn(CCNCCO)c3ccc(NCCNCCO)c1c23	740	4.6	6.25	
CN(C)CCNc1ccc2c3c(nn2CCO)-c2c(O)ccc(O)c2C(=O)c13.Cl	15	6.6	200	283
